Assay outcomes deposited in PubChem by Sanford-Burnham Center for Chemical Genomics.
CCR6 antagonist – antagonists of human CCR6 receptor. CHO-K1 CCR6 PathHunter beta-arrestin, luminescence, CCL20-stimulated. inhibition, % at 20 µM. actives 0.49% (n = 340,000);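 active means compounds whose inhibition of the agonist-driven luminescence signal at 20 µM reaches about 50%, limit read from the data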;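 further: cells stimulated with CCL20 at 14 nM final; plate controls were DMSO with CCL20 for no effect and DMSO without agonist for full effect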
Target sequence (P51684 whole entry, looked up): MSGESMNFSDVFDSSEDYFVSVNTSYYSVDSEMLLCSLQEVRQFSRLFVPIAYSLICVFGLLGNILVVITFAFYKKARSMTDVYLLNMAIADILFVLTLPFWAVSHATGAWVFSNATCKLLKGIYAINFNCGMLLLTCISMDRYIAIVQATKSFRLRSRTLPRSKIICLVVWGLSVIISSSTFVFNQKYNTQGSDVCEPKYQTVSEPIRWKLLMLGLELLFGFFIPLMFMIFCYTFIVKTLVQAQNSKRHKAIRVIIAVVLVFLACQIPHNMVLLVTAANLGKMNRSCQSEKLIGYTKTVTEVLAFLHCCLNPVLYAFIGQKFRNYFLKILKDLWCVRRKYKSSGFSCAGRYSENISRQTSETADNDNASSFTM
APJ agonist – agonists of human APJ apelin receptor. P35414. CHO-K1 APJ PathHunter beta-arrestin, luminescence; 0% DMSO wells, 100% apelin. activation, % at 20 µM. actives 0.11% (n = 330,000). AID 2520;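 active means activation more than six SD over the plate average, tested at 20 µM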;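 further: 0% = DMSO alone and 100% = apelin-13 at 10 nM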
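system = engineered CHO-K1 APJ arrestin reporter cells | input = 1000 cells per well | timing = overnight seeding, 90 min compound at 25 °C, 1 h detection | measured by = enzyme-fragment complementation luminescence | read-out = beta-arrestin recruitment to APJ as agonist activity, luminescent signal | control set = negative DMSO alone, positive Apelin-13 at 10 nM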
CXCR6 block – blocks human CXCR6 beta-arrestin recruitment; inhibition, % at 20 µM; AID 602244; O00574; actives 0.36% (n = 360,000); CHO-K1 PathHunter CXCR6 beta-arrestin, luminescence; in the data active means inhibition above about 34%, passing the limit was not always enough;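 further: antagonist mode with CXCL16 agonist at 10 nM final; 0% = 10 nM CXCL16 with DMSO and 100% = unstimulated wells without agonist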
EBI2 antag – EBI2 (human) antagonism. EBI2 beta-arrestin recruitment, luminescence, 7a,25-OHC stimulated. inhibition, % at 5 µM. actives 0.81% (n = 360,000). AID 651636; in the data active means inhibition above about 38%;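 further: enzyme fragment complementation signal reports receptor beta-arrestin coupling in cells; 0% = agonist plus DMSO wells and 100% = wells without agonist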
APJ antag – APJ receptor antagonism | actives 0.32% (n = 330,000) | P35414 | inhibition, % at 20 µM | AID 2521 | CHO-K1 APJ beta-arrestin complementation, luminescence;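 active means inhibition above about 40% at 20 µM, limit read from the data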;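 further: cells challenged with 10 nM apelin-13 agonist together with compound; plate controls were apelin-13 plus DMSO wells for no effect and DMSO wells lacking apelin-13 for full effect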
APJ antag conf – confirmation of human APJ apelin receptor antagonists; inhibition, % at 20 µM; actives 66% (n = 950); AID 2766; shares compounds with APJ antag; APJ beta-arrestin recruitment, luminescence, antagonist mode; in the data active means inhibition above about 50%
Active calls of the source: *; · = no result shown. In the library only some 1.5% were active in any assay of this set; here they are far more common.

SMILES	CCR6 antagonist	APJ agonist	CXCR6 block	EBI2 antag	APJ antag	APJ antag conf
COc1ccc(-c2c3c(nc4sc(C(=O)Nc5cc(C)on5)c(N)c24)CCC3)cc1	9	-17	10	25	55*	30
COc1ccc(NC(=O)CCSc2ccc(C)cc2)cc1	0	2	-1	-15	14	·
COc1ccc(-n2ncc(C(=O)N3CCN(c4ccc(F)cc4)CC3)c2C)cc1	8	-3	-9	-5	-6	·
CC(C)(C)c1cc(Br)c(O)c(N=Nc2ccc(S(=O)(=O)N3CCOCC3)cc2)c1	52*	-3	29	16	44*	46
CC1(C(=O)N/N=C/c2ccccc2)CC1(Cl)Cl (stereo unspecified)	7	0	5	-2	3	·
CC(C)(C)c1nnc(NC(=O)c2cc(-c3ccccc3)nc3ccccc23)s1	-2	2	-7	-30	6	·
CC(C)OCCCN1C=C2C(=O)C(C)(OC(=O)CCc3ccccc3)C(=O)C=C2C=C1c1ccc(C#N)cc1 (stereo unspecified)	0	13	·	·	-48	·
Cc1nn(CCC(=O)NNC(=S)NCC(C)C)c(C)c1Br	53*	-14	38	22	77*	115*
CCc1ccc2c(c1)C1(NN=C(c3cccc4ccccc34)S1)C(=O)N2 (stereo unspecified)	·	-8	26	21	42*	39
N#Cc1ccccc1S(=O)(=O)N1CCN(S(=O)(=O)c2ccc(Br)c(C(=O)O)c2)CC1	-4	-1	5	-8	-21	·
O=C(O)c1ccc2c(=O)n3c(nc2c1)/C(=C/c1cccc(Cl)c1Cl)CC3	15	0	8	5	20	·
COCCN(C(=O)c1csnn1)C(C(=O)NC1CCCC1)c1ccccc1F (stereo unspecified)	6	1	6	-1	53*	25
COc1cc(/C=C2\SC(=S)N(Nc3ccccc3)C2=O)ccc1O	74*	-7	51*	15	56*	97*
CC1(CCc2ccccc2)NC(=O)N(CC(=O)N2CCCCCC2)C1=O (stereo unspecified)	12	-4	9	-1	11	·
O=C(COC(=O)c1ccncc1)c1ccc(Cl)c(Cl)c1	15	-12	1	-5	74*	86*
Cc1n[nH]c(C)c1S(=O)(=O)N1CCC(C(=O)N2CCn3c2nc2ccccc23)CC1	73*	-12	52*	34	66*	100*
CCC(c1nnnn1-c1ccc2c(c1)OCCO2)N1CCN(C/C=C/c2ccccc2)CC1 (stereo unspecified)	·	·	-9	18	·	·
COc1ccc(CCNC(=O)Cc2ccccc2)cc1OC	17	-2	3	1	111*	27
N#Cc1cnn(-c2ccccc2)c1NC(=O)c1ccccc1F	11	-3	0	2	12	·
Oc1c(C(c2ccccc2Cl)N2CCCC2)ccc2cccnc12 (stereo unspecified)	43	-7	24	51*	56*	56*
CC(C)(C)c1cc(Cl)c(O)c(NC(=S)NC(=O)c2cccnc2)c1	52*	-9	40*	19	67*	78*
NS(=O)(=O)c1ccc(NNC(=O)c2ccc(Br)o2)c([N+](=O)[O-])c1	69*	-15	33	14	52*	82*
C/C(CCc1ccc2c(c1)OCO2)=N\N=C1\NC(=O)CC(C(=O)Nc2ccc(Cl)cc2)S1 (stereo unspecified)	-17	-6	4	0	18	·
Cc1ccc(C)c(NCC(=O)c2ccc(Cl)cc2)c1	60*	-14	22	28	73*	88*
COc1ccc(C)cc1N(CC(=O)NCCSCc1ccco1)S(=O)(=O)c1ccc(C)cc1	22	-3	9	14	13	·
SMILES	CCR6 antagonist	APJ agonist	CXCR6 block	EBI2 antag	APJ antag	APJ antag conf
COc1cccc2cc(C(=O)C3=C(O)C(=O)N(CCN4CCOCC4)C3c3cccs3)oc12 (stereo unspecified)	13	-12	4	6	56*	12
Cc1cc(NC(=O)c2c(F)cccc2F)n(-c2nc3ccccc3[nH]2)n1	27	-9	5	15	44*	5
CNC(=O)C[C@H]1C(=O)N(Cc2ccccc2)C[C@@H]1C	·	·	-4	1	·	·
CS(=O)(=O)N(CC(=O)N1CCCC1)c1cc(C(F)(F)F)ccc1Cl	4	-2	-2	2	27	·
CCCCn1c(NC(=O)c2ccccc2Cl)c(C#N)c2nc3ccccc3nc21	28	-13	6	1	43*	36
Oc1c(N=Nc2ccccn2)ccc2ccccc12	50*	-12	32	36	68*	113*
COc1ccc(-c2ccccc2[C@H]2[C@@H]3C=CC[C@@H](C)[C@@H]3C(=O)N2Cc2ccccc2)cc1	50	·	21	37	·	·
O=[N+]([O-])c1ccc(N/N=C/c2c[nH]c3ccccc23)c(S(=O)(=O)Nc2ccc(Cl)cc2)c1	46	-8	35	27	44*	91*
CN(C)S(=O)(=O)c1cccc(C(=O)Nc2n[nH]c(C(F)(F)F)n2)c1	3	1	3	-11	0	·
COCCNC(=O)c1cc(S(=O)(=O)N(C)C2CCCCC2)ccc1Cl	·	·	7	-5	·	·
O=C(CN1CCN(S(=O)(=O)c2ccc(Br)cc2)CC1)N/N=C/c1ccco1	17	0	7	22	-2	·
C[C@]12CC[C@H](O)CC1=CCC1C2CC[C@@]2(C)C1CC[C@@H]2NCc1ccccc1 (stereo partly specified)	·	·	4	15	·	·
COCC(=O)N1CCC(Oc2cccc(C(=O)NCc3ccccn3)c2)CC1	0	-3	-4	-6	43*	-5
NC(N)=N/N=C(\N=Nc1ccccc1)c1cccc2cccnc12	12	·	0	5	·	·
Cc1ccc(NC(=O)Nc2ccc3c(c2)OCO3)c(Br)c1	10	4	-1	-3	41*	16
CC12CCC(=O)N1C(C(=O)N1CCN(c3ccc(C(F)(F)F)cc3[N+](=O)[O-])CC1)CS2 (stereo unspecified)	-14	2	-2	6	-46	·
CC1CC(=O)C2=C(C1)Nc1ccccc1N=C2 (stereo unspecified)	4	-2	-9	-2	21	·
CC(c1ccccc1)N1C(=O)OC(C)(C)C1(C)O (stereo unspecified)	1	4	0	-2	72*	8
Cc1cccc(NC(=S)N/N=C2/CCCCc3ccccc32)c1	32	-7	5	27	48*	93*
O=[N+]([O-])c1ccc(NCCCO)c(S(=O)(=O)N2CCOCC2)c1	1	-3	5	-10	-10	·
CCc1ccccc1CC1CN(Cc2ccccc2)Cc2ccccc2N1c1ccc(OC)cc1 (stereo unspecified)	·	·	·	7	·	·
CC(C)(CC(=O)O)CC(=O)N1CCN(c2cc(C(F)(F)F)nc3ccccc23)CC1	18	-2	4	-3	2	·
COc1ccc(N2C(=O)CC(Cc3ccc(Br)cc3)C2=O)cc1 (stereo unspecified)	-1	-2	-3	8	18	·
